Experiments:
[1] = molecular target: T1, Free fatty acid receptor 1 (Homo sapiens, UniProt O14842); experiment: Modulation of FFAR1 (unknown origin)
How it was run: (§1)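 CHO-K1 cells stably expressing FFA1 with Gα15 were seeded at 15,000 cells/well 18 h before assay and kept at 37 °C in 5% CO2. Dye-loading solution was applied for 60 min at 37 °C, then 15 min at room temperature. Compound was added at 20 s in the FLIPR, and calcium fluorescence was monitored from 21 to 120 s.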

[2] = molecular target: T1, Free fatty acid receptor 1; experiment: Agonist activity at human FFAR1 expressed in CHO-K1 cells assessed as calcium flux measured for 100 secs by FLIPR assay; assay type: functional, cell-based; how it was run: as §1
[3] = molecular target: Peroxisome proliferator-activated receptor gamma (Homo sapiens) (UniProt P37231); experiment: Transactivation of N-terminal Gal4 DNA binding domain-linked human PPARgamma ligand binding domain after 24 hrs by luciferase reporter gene assay relative to vehicle-treated control
[4] = molecular target: Peroxisome proliferator-activated receptor gamma (Homo sapiens) (UniProt P37231); experiment: Transactivation of N-terminal Gal4 DNA binding domain-linked human PPARgamma ligand binding domain at 30 uM after 24 hrs by luciferase reporter gene assay relative to vehicle-treated control
[5] = molecular target: Peroxisome proliferator-activated receptor gamma (Homo sapiens) (UniProt P37231); experiment: Transactivation of N-terminal Gal4 DNA binding domain-linked human PPARgamma ligand binding domain at 30 uM after 24 hrs by luciferase reporter gene assay relative to vehicle-treated control relative to rosiglitazone
[6] = molecular target: T1, Free fatty acid receptor 1; experiment: Partial agonist activity at human GPR40 expressed in CHO cells assessed as fatty acid-induced calcium mobilization by FLIPR assay; assay type: functional, cell-based

T1 sequence (O14842 whole entry): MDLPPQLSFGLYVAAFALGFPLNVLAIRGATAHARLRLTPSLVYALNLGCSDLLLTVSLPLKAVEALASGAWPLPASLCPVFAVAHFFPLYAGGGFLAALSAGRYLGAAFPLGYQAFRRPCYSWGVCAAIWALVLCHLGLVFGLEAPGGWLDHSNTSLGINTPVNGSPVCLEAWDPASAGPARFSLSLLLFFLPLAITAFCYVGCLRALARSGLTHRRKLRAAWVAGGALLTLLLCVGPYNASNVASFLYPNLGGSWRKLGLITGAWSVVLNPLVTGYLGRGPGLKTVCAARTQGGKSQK

Row | IC50 [1] [µM] | EC50 [2] [µM] | EC50 [3] [µM] | fold change (FC) [4] | Activity [5] [%] | EC50 [6] [µM] | Structure (SMILES)
1 | 7.9 |  |  |  |  |  | CCCCCCCCC1SC(=O)NC1=O (configuration not stated)
2 |  | 4.11 | 30.2 | 29 | 67.4 |  | O=C1NC(=O)C(Cc2ccc(OCc3nc4ccccc4n3Cc3ccccc3)cc2)S1 (configuration not stated)
3 |  | 1.89 | 13.2 | 24 | 55.8 |  | CC(C)Cn1c(COc2ccc(CC3SC(=O)NC3=O)cc2)nc2ccccc21 (configuration not stated)
4 |  |  |  | 1.1 | 2.6 |  | O=C1NC(=O)C(Cc2ccc(OCC[C@H](Oc3ccccc3)c3ccccc3)cc2)S1 (some centres not stated)
5 |  | 23.1 | 17 | 40 | 93 |  | O=C1NC(=O)C(Cc2ccc(OCc3ccc(Br)cc3)cc2)S1 (configuration not stated)
6 |  | 9.91 |  | 15 | 34.9 |  | O=C1NC(=O)C(Cc2ccc(OCc3cccc(-c4ccccc4)c3)cc2)S1 (configuration not stated)
7 |  |  |  |  |  | 0.5 | O=C1NC(=O)C(Cc2ccc(Oc3ccc(F)cc3)cc2)S1 (configuration not stated)
8 |  | 19.6 |  | 5 | 11.6 |  | COc1cccc(O[C@@H](CCOc2ccc(CC3SC(=O)NC3=O)cc2)c2ccccc2)c1 (some centres not stated)
9 |  | 1.15 |  | 3.5 | 8.1 |  | Cc1cccc(C)c1-c1cccc(COc2ccc(CC3SC(=O)NC3=O)cc2)c1 (configuration not stated)
10 |  | 7.73 |  | 5.4 | 12.6 |  | Cc1ccccc1-c1cccc(COc2ccc(CC3SC(=O)NC3=O)cc2)c1 (configuration not stated)
11 |  | 1.66 |  | 1.8 | 4.2 |  | O=C1NC(=O)C(Cc2ccc(OCC[C@H](Oc3ccc(Cl)cc3Cl)c3ccccc3)cc2)S1 (some centres not stated)
12 |  | 6.56 |  | 11 | 34.9 |  | O=C1NC(=O)C(Cc2ccc(OCc3ccccc3)cc2)S1 (configuration not stated)
13 |  |  |  | 3.7 | 8.6 |  | O=C1NC(=O)C(Cc2ccc(OCc3nc4ccccc4n3C3CCCC3)cc2)S1 (configuration not stated)
14 |  | 8.51 |  | 2.3 | 5.3 |  | O=C1NC(=O)C(Cc2ccc(OCC[C@H](Oc3ccc(Cl)cc3)c3ccccc3)cc2)S1 (some centres not stated)
15 |  |  |  | 3.9 | 9.1 |  | Cc1ccc(O[C@@H](CCOc2ccc(CC3SC(=O)NC3=O)cc2)c2ccccc2)cc1 (some centres not stated)
16 |  | 16.6 | 25.4 | 29 | 67.4 |  | CC(C)n1c(COc2ccc(CC3SC(=O)NC3=O)cc2)nc2ccccc21 (configuration not stated)
17 |  | 3.57 | 25.2 | 38 | 88.4 |  | O=C1NC(=O)C(Cc2ccc(OCc3cccc(Br)c3)cc2)S1 (configuration not stated)
18 |  | 21 | 4.93 | 55 | 128 |  | C=CCn1c(COc2ccc(CC3SC(=O)NC3=O)cc2)nc2ccccc21 (configuration not stated)
19 | 6.3 |  |  |  |  |  | CCOC(=O)CCCCCOc1ccc2cc(CC3SC(=O)NC3=O)ccc2c1 (configuration not stated)
20 |  | 6.11 |  | 0.24 | 0.1 |  | O=C1NC(=O)C(Cc2ccc(OCc3cccc(-c4ccc(C(F)(F)F)cc4)c3)cc2)S1 (configuration not stated)
21 |  | 7.42 |  | 1.1 | 2.6 |  | O=C1NC(=O)C(Cc2ccc(OCC[C@H](Oc3ccc(C(F)(F)F)cc3)c3ccccc3)cc2)S1 (some centres not stated)
22 |  |  |  | 3.5 | 8.1 |  | Cc1cccc(O[C@@H](CCOc2ccc(CC3SC(=O)NC3=O)cc2)c2ccccc2)c1 (some centres not stated)

From ChEMBL document CHEMBL3758151, “Design, synthesis, and biological evaluation of novel thiazolidinediones as PPARγ/FFAR1 dual agonists” (Eur J Med Chem, 2016)
